Compound activity: PubChem, several laboratories
Hits are enriched below; roughly 2.4% of the tested compounds scored in any of these assays.
HKDC1 inhibitor – inhibitors of human hexokinase HKDC1. recombinant HKDC1, G6PDH/diaphorase resazurin coupled fluorescence. inhibition, % at 20 µM. 340,000 tested, 0.16% active;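 active = inhibition above about 35% when tested at 20 µM, limit read from the data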;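 note: plate controls were DMSO wells with enzyme for no effect and DMSO wells lacking enzyme for full effect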
Target sequence (Q2TB90 whole entry, looked up): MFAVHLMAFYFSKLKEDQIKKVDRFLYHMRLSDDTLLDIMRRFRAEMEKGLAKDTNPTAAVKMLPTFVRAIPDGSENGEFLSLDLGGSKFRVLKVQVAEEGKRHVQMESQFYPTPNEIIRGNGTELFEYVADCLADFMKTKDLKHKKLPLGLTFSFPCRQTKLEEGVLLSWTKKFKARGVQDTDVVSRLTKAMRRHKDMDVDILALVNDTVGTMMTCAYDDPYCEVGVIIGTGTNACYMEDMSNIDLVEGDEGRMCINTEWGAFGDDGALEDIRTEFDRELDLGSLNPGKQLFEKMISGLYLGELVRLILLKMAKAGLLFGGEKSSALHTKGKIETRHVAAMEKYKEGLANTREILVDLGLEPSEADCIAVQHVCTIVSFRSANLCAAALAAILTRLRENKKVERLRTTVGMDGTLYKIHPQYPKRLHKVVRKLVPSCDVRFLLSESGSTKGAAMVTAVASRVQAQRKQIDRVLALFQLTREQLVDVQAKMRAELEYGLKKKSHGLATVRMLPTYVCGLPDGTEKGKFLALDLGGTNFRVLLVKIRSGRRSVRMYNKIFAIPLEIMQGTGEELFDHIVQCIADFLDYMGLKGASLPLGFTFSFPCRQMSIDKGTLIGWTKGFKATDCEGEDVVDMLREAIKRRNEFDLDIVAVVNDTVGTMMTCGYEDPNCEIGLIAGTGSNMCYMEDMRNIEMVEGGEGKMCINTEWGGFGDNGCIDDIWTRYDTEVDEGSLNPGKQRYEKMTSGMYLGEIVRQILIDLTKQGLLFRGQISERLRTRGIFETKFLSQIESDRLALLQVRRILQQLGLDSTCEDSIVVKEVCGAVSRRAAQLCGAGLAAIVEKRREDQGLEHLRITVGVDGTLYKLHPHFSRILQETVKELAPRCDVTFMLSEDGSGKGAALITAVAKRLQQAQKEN
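Material – in-house recombinant HK5 (HKDC1) enzyme · Quantity – HKDC1 at 5 µg/mL · Buffer or medium – pH 8.0 Tris buffer with 10 mM MgCl2 · Reagent – glucose with 1 mM ATP · Dosing – single 20 µM dose · Times – reaction time 90 min, room temperature, protected from light · Technique – resorufin fluorescence at 613 nm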
PfM18AAP inh-1 – PfM18AAP enzyme inhibition | recombinant PfM18AAP, H-Glu-NHMec fluorogenic cleavage | inhibition, % at 7.35 µM | 290,000 tested, 1.2% active;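 active = inhibition above the campaign mean inhibition over all tested compounds plus 3 SD, cut at about 28% in these data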;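 note: 0% = plate median of test compound wells and 100% = 2 mM ZnCl2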
UBC9 SUMO inh – SUMOylation inhibition; P63279; AID 2006; 290,000 tested, 0.36% active; inhibition, % at 35 µM; HTRF SUMOylation assay, SAE1/SAE2 + UBC9, in vitro; in the data active = inhibition above about 50%, passing the limit was not always enough; inconclusive = no clear call, values can overlap the other calls
A3G deaminase – blocks human APOBEC3G single-stranded DNA deamination; Q9HC16; recombinant A3G, ssDNA deamination FAM/TAMRA fluorescence; inhibition, % at 20 µM; 330,000 tested, 0.28% active; AID 493012;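 active = inhibition of at least 40% at 20 µM, with no more than 30% in the related APOBEC3A deaminase screen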;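 note: plate controls were DMSO wells with A3G for no effect and wells lacking A3G enzyme for full effect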
PfGluPho inh – PfG6PD (Plasmodium falciparum) enzyme inhibition | PfGluPho enzyme, NADPH resazurin-diaphorase fluorescence | inhibition, % at 20 µM | 350,000 tested, 0.78% active | AID 504690;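 active = inhibition reaching at least a set limit at 20 µM in the primary screen, cut at about 59% in these data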;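 note: 0% = DMSO wells with substrate and 100% = DMSO wells lacking glucose-6-phosphate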
A3A deaminase – human APOBEC3A DNA deaminase inhibition | P31941 | recombinant A3A, FAM/TAMRA ssDNA deamination fluorescence | inhibition, % at 20 µM | 330,000 tested, 0.41% active;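 active = at least 40% inhibition at 20 µM here, with at most 30% in a related deaminase screen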;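 note: plate controls were A3A with DMSO for no effect and wells lacking A3A enzyme for full effect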
PfM18AAP inh-2 – confirmation of Plasmodium falciparum M18 aspartyl aminopeptidase inhibitors; 2,400 tested, 28% active; recombinant PfM18AAP, H-Glu-NHMec fluorogenic cleavage; shares compounds with PfM18AAP inh-1; inhibition, % at 7.35 µM;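 active = mean inhibition over replicate wells above the hit cutoff set for the earlier primary screen, cut at about 29% in these data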;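 note: 0% = median of test compound wells and 100% = 2 mM ZnCl2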
CTSL1 counter – Cathepsin L (human) inhibition, confirmation; shares compounds with PfM18AAP inh-1; purified cathepsin L1, Z-Leu-Arg-MCA fluorescence; inhibition, % at 5.96 µM; 2,400 tested, under 10 active; AID 2178;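 active = average inhibition across replicates above the hit cutoff set in the earlier primary screen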;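 note: 0% = median of test compound wells and 100% = Z-Phe-Ala-diazomethylketone 1 µM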
Starred values were filed as active, the others as inactive; ? = inconclusive; . = no result given.

SMILES	HKDC1 inhibitor	PfM18AAP inh-1	UBC9 SUMO inh	A3G deaminase	PfGluPho inh	A3A deaminase	PfM18AAP inh-2	CTSL1 counter
CCOC(=O)C1CCN(C(=S)NC(=O)c2cccs2)CC1	-4	10	3	1	4	2	.	.
O=C(Nc1ncc(Cl)cn1)c1cccs1	-3	-4	7	-6	-17	-2	.	.
CC(=O)NN1C(=O)c2ccccc2NC1c1ccccc1O (stereo not given)	-3	42*	23	-8	-8	-3	12	-2
CC(C)c1ccc2oc(-c3cc(N)ccc3O)nc2c1	0	15	-12	1	-21	2	.	.
C/C(=N\Nc1nc2ccccc2c(=O)n1O)c1ccco1	-4	38*	-11	1	38	4	7	-2
CCOC(=O)c1ccc(N/C=C\C(=O)c2cccc(OC)c2)cc1	-2	0	10	0	-12	-3	.	.
CCn1c(/C=C/c2ccc(O)c(O)c2)nc2ccccc2c1=O	3	54*	-4	1	20	2	43*	1
CN1CCN(C(=S)c2ccc(N(C)C)cc2)CC1	-9	40*	-7	22	48	-10	10	1
O=C(Nc1ccc(F)cc1)Nc1nnc(Cc2ccccc2)s1	-6	-3	15	4	4	-6	.	.
COC(=O)c1sc2ccccc2c1NC(=O)c1ccc(S(=O)(=O)N2CC(C)CC(C)C2)cc1 (stereo not given)	4	-10	28	-5	-11	-3	.	.
O=C(CCCc1nc2ccccc2s1)N1CCN(c2ccccc2F)CC1	-7	-6	-1	-4	11	-2	.	.
CCc1ccc(S(=O)(=O)/N=C2\C=CC(=O)c3ccccc32)cc1	.	-8	.	-9	.	-4	.	.
Cc1ccc(C(=O)Nn2cnnc2)cc1[N+](=O)[O-]	-9	43*	.	-3	-6	-2	39*	-5
O=C(NNc1ccccc1[N+](=O)[O-])Nc1ccc(F)cc1F	-7	40*	-6	-12	5	-2	27	-3
COc1ccc(NC(=O)NNC(=O)c2cc3occc3n2C)c(OC)c1	-3	61*	12	4	3	-5	38*	2
O=C(Nc1ccccc1N1CCCCC1)c1cc(S(=O)(=O)N2CCOCC2)ccc1Cl	0	.	.	-6	21	-2	.	.
Cc1ccc(S(=O)(=O)NCCC(=O)NC(C)CCc2ccccc2)cc1 (stereo not given)	-5	.	.	-11	-2	-4	.	.
Cc1nc(/C(=N/O)C(N)=O)cs1	-5	48*	9	-8	-3	1	38*	-1
O=C(Nc1ccccc1F)c1coc(=O)c(Br)c1	0	5	16	0	5	10	.	.
COc1cc(C2C(C#N)=C(N)OC3=C2C(=O)CCC3)cc2c1OCO2 (stereo not given)	-7	34*	20	1	-6	4	-42	-4
COc1cc(C(c2c(C)[nH][nH]c2=O)c2c(C)[nH][nH]c2=O)cc(OC)c1OC	0	35*	22	-8	3	-3	6	-2
CCN(CC)c1ccc(-n2c(C)cc(C=O)c2C)cc1	-4	33*	17	-3	11	-3	-47	0
Cc1nc(SCC(=O)NC2CCCCC2C)nc(C)c1C (stereo not given)	-1	.	.	-5	-13	-2	.	.
Cc1nc2c(cc1C(=O)N/N=C/c1ccc(O)c(O)c1)c(=O)n(C)c(=O)n2C	-8	62*	3	-7	-9	-6	68*	-1
O=C(CN1CCN(c2ccccc2F)CC1)c1ccc(O)c(O)c1	-4	60*	-22	-4	-15	-3	37*	2
SMILES	HKDC1 inhibitor	PfM18AAP inh-1	UBC9 SUMO inh	A3G deaminase	PfGluPho inh	A3A deaminase	PfM18AAP inh-2	CTSL1 counter
Cc1cc(Cl)ccc1OCC(O)CN1C(C)CCCC1C (stereo not given)	.	7	2	0	.	1	.	.
O=C(NNC(=O)c1ccc(NC(=O)c2ccccc2)cc1)Nc1ccccc1	-3	14	20	1	-13	12	.	.
CCCN(c1ccc(OCC)cc1)S(=O)(=O)c1ccc2c(c1)NC(=O)CO2	0	2	-2	5	-2	6	.	.
CN(C)C(=O)/C(=C\c1cccc(Oc2ccccc2)c1)NC(=O)c1ccccc1	-4	2	11	0	1	1	.	.
Cc1ccc(CNc2ccc3c(c2)OCO3)cc1	6	7	12	.	40	.	.	.
Cc1ccccc1OCCC(=O)Nc1ccc(S(=O)(=O)N(C)C2CCN(C)CC2)cc1	3	.	.	7	-4	1	.	.
COC(=O)C1C(O)=C(C=NCC(C)N=CC2=C(O)C(C(=O)OC)C(C)(C)CC2=O)C(=O)CC1(C)C (stereo not given)	-7	47*	14	-5	8	-4	21	-1
Cc1cc(OCC(=O)Nn2cnnc2)ccc1Br	-9	56*	8	-6	-20	-5	59*	-7
Cc1onc(C(=O)NN)c1C(=O)Nc1ncc(C(F)(F)F)cc1Cl	-10	55*	3	-6	6	4	-36	-5
COc1cc(/C(C)=N/NC(=O)CSc2nc3ccccc3[nH]2)ccc1O	9	5	15	1	19	8	.	.
CC(C)NC(=O)Nc1n[nH]c(Nc2ccc(Cl)cc2)n1	2	40*	-4	-5	2	-2	9	-3
CCCn1cnc2c(=S)nc(N)[nH]c21	6	57*	5	-7	53	0	-20	3
Cc1ccc(CNC(=O)Cc2ccc(-n3c(=O)[nH]c4ccsc4c3=O)cc2)cc1	-14	4	15	-8	-23	-4	.	.
COc1ccc(N(CC(=O)NC(C)C)C(=O)CCC(=O)Nc2ccccn2)cc1	3	-15	12	-4	-12	-4	.	.
CC(=O)Nc1ccc(NC(=O)c2cc(C3CC3)nc3c2cnn3C(C)C)cc1	2	.	.	-7	13	11	.	.
COc1ccc(C(c2c(C)[nH][nH]c2=O)c2c(C)[nH][nH]c2=O)cc1Br	6	36*	3	0	9	-6	15	3
O=C(NN1C(=O)CSC1=S)C(=O)NN1C(=O)CSC1=S	-37	41*	96*	87	-46	99	52*	-2
O=C(Nn1c(O)c(C=C2N=c3ccccc3=N2)sc1=S)c1cccc(Cl)c1	6	54*	27	-9	-8	-7	-3	-2
COc1cc(CN2CCCCCC2)c([N+](=O)[O-])cc1OC	-2	33*	-2	-2	24	-5	-30	-7
Cn1ccc(C(=O)NC(=S)Nc2ccc([N+](=O)[O-])cc2O)n1	15	34*	6	2	-16	-5	41*	-4
